Published values gathered from unrelated publications.
Lines come from different studies, so protocols differ.
ABL1: Tyrosine-protein kinase ABL1 (ABL1, Homo sapiens, UniProt P00519)
ABL1 T315I: Tyrosine-protein kinase ABL1 (ABL1, Homo sapiens, UniProt P00519, T315I)
ABL1 F317I phosphorylated: Tyrosine-protein kinase ABL1, phosphorylated (ABL1, Homo sapiens, UniProt P00519, F317I)
ABL1 Y253F: Tyrosine-protein kinase ABL1 (ABL1, Homo sapiens, UniProt P00519, Y253F)
ABL1 non-phosphorylated: Tyrosine-protein kinase ABL1, non-phosphorylated (ABL1, Homo sapiens, UniProt P00519)
ABL1 Y253F phosphorylated: Tyrosine-protein kinase ABL1, phosphorylated (ABL1, Homo sapiens, UniProt P00519, Y253F)
ABL1 H396P non-phosphorylated: Tyrosine-protein kinase ABL1, non-phosphorylated (ABL1, Homo sapiens, UniProt P00519, H396P)
ABL1 M351T: Tyrosine-protein kinase ABL1 (ABL1, Homo sapiens, UniProt P00519, M351T)
ABL1 F317I non-phosphorylated: Tyrosine-protein kinase ABL1, non-phosphorylated (ABL1, Homo sapiens, UniProt P00519, F317I)
ABL1 phosphorylated: Tyrosine-protein kinase ABL1, phosphorylated (ABL1, Homo sapiens, UniProt P00519)
ABL1 Q252H phosphorylated: Tyrosine-protein kinase ABL1, phosphorylated (ABL1, Homo sapiens, UniProt P00519, Q252H)
ABL1 H396P phosphorylated: Tyrosine-protein kinase ABL1, phosphorylated (ABL1, Homo sapiens, UniProt P00519, H396P)

Structure (SMILES)	target	observed	mode	technique	concentration	quantity	value
COc1cc2nccc(Oc3ccc(NC(=O)Nc4ccc(F)cc4F)c(F)c3)c2cc1OC	ABL1	thermal stability	–	DSF	10 µM	ΔTm	> 10 °C
CNc1cccc2cc(C(=O)Nc3ccc(C(=O)O)cc3)c(=O)[nH]c12	ABL1 T315I	enzyme activity	inhibitor	–	10 µM	inhibition	1.3%
c1cncc(-c2cccc(Nc3nccc(NC4CCCCC4)n3)c2)c1	ABL1 F317I phosphorylated	binding	–	competition with immobilised ligand	10 µM	remaining binding	100%
O=C1NC(=O)c2cc(Nc3ccc(F)cc3)c(Nc3ccc(F)cc3)cc21	ABL1	cell-free assay	–	–	0.5 µM	remaining signal	95.7%
CC1CCCN1c1nccc(-c2cnn3ncccc23)n1 (stereo not drawn)	ABL1 Y253F	binding	–	–	1 µM	remaining binding	96%
CCCOc1ccc(OC)c(F)c1C(=O)c1ccc(C(=O)N[C@@H]2CNC[C@H]2NC(=O)c2ccc3[nH]ncc3c2)cc1	ABL1 T315I	enzyme activity	inhibitor	–	10 µM	remaining activity	85%
Cc1ccc(NC(=O)c2ccc(C)c(C(F)(F)F)c2)cc1C#Cc1nn(C2CCC(O)CC2)c2ncnc(N)c12 (stereo not drawn)	ABL1	cell-free assay	–	–	10 µM	remaining signal	-3%
C[C@H]1CCN(c2nccc(-c3cnn4ncccc34)n2)C1	ABL1 non-phosphorylated	binding	–	–	1 µM	remaining binding	86%
O=C(Nc1c[nH]nc1C(=O)NC1CCNCC1)c1cc(F)cc(F)c1	ABL1 Y253F phosphorylated	binding	–	competition with immobilised ligand	1 µM	remaining binding	100%
CNC(=O)[C@@H]1CC[C@@H](n2c(-c3ccc4cnccc4c3)nc3ccc(C(=O)NCc4cccc(C(N)=O)c4)cc32)C1	ABL1 F317I phosphorylated	binding	–	competition with immobilised ligand	1 µM	remaining binding	100%
CCN1CCN(Cc2ccc(C(=O)Nc3ccc(C)c(Oc4ccc5c(c4)CC(=O)N5)c3)cc2C(F)(F)F)CC1	ABL1 non-phosphorylated	binding	–	competition with immobilised ligand	1 µM	remaining binding	2.1%
Cc1cnc(Nc2ccc(C(=O)N3CCC(N4CCCC4)CC3)cc2)nc1-c1cc2ccccc2s1	ABL1 H396P non-phosphorylated	binding	–	competition with immobilised ligand	1 µM	remaining binding	0.1%
Cc1cc(C)c(-n2ccn3nc(-c4cccnc4)cc23)cc1NC(=O)c1cc(C#N)cc(S(F)(F)(F)(F)F)c1	Tyrosine-protein kinase ABL1, phosphorylated (ABL1, Homo sapiens, UniProt P00519, F317L)	cell-free assay	–	competition with immobilised ligand	0.1 µM	remaining binding	63.3%
Cc1cc(NC(=O)c2cccc3cc(-c4cccc5[nH]nc(N)c45)ccc23)ccc1F	ABL1 M351T	enzyme activity	inhibitor	–	0.1 µM	activity vs control	89%
O=C(c1ccc(Nc2ncc(Cl)c(-c3cc4ccccc4s3)n2)cc1)N1CCC(N2CCCC2)CC1	ABL1 F317I non-phosphorylated	binding	–	competition with immobilised ligand	1 µM	remaining binding	74%
O=C(Nc1cnc(Oc2ccc(F)cc2)nc1)N1CCc2ncccc2[C@@H]1c1ccc(F)cc1	ABL1 phosphorylated	cell-free assay	–	competition with immobilised ligand	1 µM	remaining binding	94%
O=C(NCCCN1CCOCC1)c1ccc(Nc2nccc(-c3cc4ccccc4s3)n2)cc1	ABL1 Y253F phosphorylated	binding	–	competition with immobilised ligand	1 µM	remaining binding	44%
CN(CCCC(F)(F)F)c1nccc(-c2cnn3ncccc23)n1	Tyrosine-protein kinase ABL1 (ABL1, Homo sapiens, UniProt P00519, F317I)	binding	–	–	1 µM	remaining binding	100%

Structure (SMILES)	target	observed	mode	technique	concentration	quantity	value
Nc1ncnc2occ(-c3ccc(NC(=O)Nc4cc(C(F)(F)F)ccc4F)cc3)c12	ABL1 F317I non-phosphorylated	cell-free assay	inhibitor	–	20 µM	remaining signal	0.45%
Cc1ccc(NC(=O)c2ccc(CN3CCN(C)CC3)cc2)cc1Nc1nc(-c2cccnc2)cs1	ABL1	cell-free assay	–	–	0.5 µM	remaining signal	49.8%
Cc1ccc(C(=O)NCc2ccsc2)cc1C#Cc1cn(C(C)C)c2ncnc(N)c12	ABL1	enzyme activity	inhibitor	–	1 µM	activity vs control	1%
CN([C@@H]1CCc2c(CC(=O)O)c3ccccc3n2C1)S(=O)(=O)c1ccc(F)cc1	ABL1 H396P non-phosphorylated	cell-free assay	–	competition with immobilised ligand	1 µM	remaining binding	100%
CC(C)c1ccc(NC(=O)c2cccs2)c(-c2nc3ccccc3[nH]c2=O)c1	ABL1	enzyme activity	inhibitor	–	1 µM	activity vs control	115%
O=C(c1ccc(Nc2ncc(Cl)c(-c3ccc(Cl)s3)n2)cc1)N1CCC(N2CCCC2)CC1	ABL1 F317I non-phosphorylated	binding	–	competition with immobilised ligand	1 µM	remaining binding	97%
CC(=O)N1CCC(c2ccc(C(=O)NC(=N)N)cc2C(F)(F)F)CC1	ABL1 F317I phosphorylated	binding	–	–	1 µM	remaining binding	96%
COc1ncc2cc3ccccc3nc2c1C#N	Tyrosine-protein kinase ABL1, phosphorylated (ABL1, Homo sapiens, UniProt P00519, E255K)	cell-free assay	–	competition with immobilised ligand	5 µM	remaining binding	100%
Nc1cnc(N2CCc3cc(S(=O)(=O)Nc4c(F)cc(Cl)cc4F)cc(N4CCCC4=O)c32)nc1	ABL1 Q252H phosphorylated	cell-free assay	–	competition with immobilised ligand	1 µM	remaining binding	98%
COc1cc2ncnc(Nc3ccc(Oc4ccccc4)c(C)c3C)c2cc1OC	Tyrosine-protein kinase ABL1 (ABL1, Homo sapiens, UniProt P00519, E255K)	enzyme activity	inhibitor	–	1 µM	inhibition	5%
N#CCCc1ccc2c(c1)-c1[nH]c3ccc([N+](=O)[O-])cc3c1CC(=O)N2	ABL1	cell-free assay	–	–	0.5 µM	remaining signal	47.8%
COc1cc(-c2cc(-c3ccc(N4CCNCC4)cc3)cnc2N)cc(OC)c1OC	ABL1 M351T	enzyme activity	inhibitor	–	0.1 µM	inhibition	86%
CN([C@@H]1CCc2c(CC(=O)O)c3cc(S(C)(=O)=O)ccc3n2C1)S(=O)(=O)c1ccc(F)cc1	ABL1 H396P phosphorylated	cell-free assay	–	competition with immobilised ligand	1 µM	remaining binding	78%
Cc1cnc(NC2CCOCC2)nc1-n1cnc(C(=O)NC(CN)c2cc(F)cc(Cl)c2)c1 (stereo not drawn)	ABL1 Y253F	enzyme activity	inhibitor	radiometric	1 µM	remaining activity	102%
Cc1nccc(COC(=O)N2C[C@@H]3[C@@H](CNC(=O)c4ccc5[nH]nnc5c4)[C@@H]3C2)n1	ABL1 Q252H phosphorylated	cell-free assay	–	competition with immobilised ligand	1 µM	remaining binding	93%
N[C@@H]1CCN(c2nccc(-c3cnn4ncccc34)n2)C1	ABL1 phosphorylated	binding	–	–	1 µM	remaining binding	95%
COc1cnc(Nc2cccc(S(N)(=O)=O)c2)nc1N1CCN(c2ccccc2)C(=O)C1	ABL1 F317I phosphorylated	binding	–	competition with immobilised ligand	1 µM	remaining binding	96%
O=C(N1CCS(=O)(=O)CC1)N1C[C@H](c2ccc(OC(F)(F)F)cc2)C[C@H](c2nc(C3CC3)no2)C1	ABL1 H396P phosphorylated	cell-free assay	–	competition with immobilised ligand	1 µM	remaining binding	100%
